Source: ChEMBL document CHEMBL4196195, “( R)- N-(1-Methyl-2-hydroxyethyl)-13-( S)-methyl-arachidonamide (AMG315): A Novel Chiral Potent Endocannabinoid Ligand with Stability to Metabolizing Enzymes” (J Med Chem, 2018)
Active and inactive are the calls of the source.

Columns and labels:
Mus musculus [1] = assay: Antiallodynic activity in CD1 mouse model of CFA-induced inflammatory pain assessed as increase in CFA-reduced mechanical paw withdrawal threshold at 5 mg/kg, ip measured up to 30 mins post injection; assay type: functional, organism-based
Summary of the method: (§1)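 Adult male mice (39 ± 10 g), wild-type CD1 or CB1 KO on CD1 background, single housed. CFA:saline 1:1 (20 μL) injected intraplantar into right hind paw; 48 h allowed before dosing. Drug given ip in 5 mL/kg, vehicle group included. Electronic von Frey (90 g probe) after ≥30 min habituation, read in duplicate per paw, at baseline, 48 h post-CFA and 10, 30, 60, 120 min post-dose. Two-way mixed ANOVA with Bonferroni post hoc tests.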

[2] = biological target: T1, ABHD6 (monoacylglycerol lipase ABHD6) (Homo sapiens, UniProt Q9BV23); assay: Stability assessed as human ABHD6-mediated compound hydrolysis by HPLC analysis; assay type: ADME; settings: read-out: Stability
T1 sequence (Q9BV23 whole entry): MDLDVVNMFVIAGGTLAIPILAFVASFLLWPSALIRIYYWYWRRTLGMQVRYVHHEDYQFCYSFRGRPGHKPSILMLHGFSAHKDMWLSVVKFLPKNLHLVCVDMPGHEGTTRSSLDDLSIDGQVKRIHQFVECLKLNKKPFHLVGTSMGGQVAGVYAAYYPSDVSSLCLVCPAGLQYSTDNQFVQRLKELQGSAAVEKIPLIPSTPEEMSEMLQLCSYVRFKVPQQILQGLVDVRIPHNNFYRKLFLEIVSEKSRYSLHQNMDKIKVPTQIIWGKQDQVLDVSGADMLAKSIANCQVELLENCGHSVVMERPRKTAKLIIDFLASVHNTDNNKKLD
Summary of the method: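 Human MGL or ABHD6 expressed in E. coli BL21(DE3); cell lysate in 150 mM NaCl, 50 mM Tris, 1% Triton X-100, pH 8.0. Lysate (0.5 µg total protein) incubated at 37 °C with compound or 2-AG reference for 30 min. Samples at 0–30 min quenched in acetonitrile. Analysed by C18 reversed-phase HPLC with UV at 204 nm against external standards.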

Cannabinoid receptor 1 = Cannabinoid receptor 1 (Rattus norvegicus, UniProt P20272); assay: Displacement of [3H]CP-55,940 from CB1 receptor in rat brain membranes in absence of FAAH inhibitor PMSF by radioligand binding assay; assay type: cell membranes, Membrane
Sequence of Cannabinoid receptor 1 (P20272 whole entry): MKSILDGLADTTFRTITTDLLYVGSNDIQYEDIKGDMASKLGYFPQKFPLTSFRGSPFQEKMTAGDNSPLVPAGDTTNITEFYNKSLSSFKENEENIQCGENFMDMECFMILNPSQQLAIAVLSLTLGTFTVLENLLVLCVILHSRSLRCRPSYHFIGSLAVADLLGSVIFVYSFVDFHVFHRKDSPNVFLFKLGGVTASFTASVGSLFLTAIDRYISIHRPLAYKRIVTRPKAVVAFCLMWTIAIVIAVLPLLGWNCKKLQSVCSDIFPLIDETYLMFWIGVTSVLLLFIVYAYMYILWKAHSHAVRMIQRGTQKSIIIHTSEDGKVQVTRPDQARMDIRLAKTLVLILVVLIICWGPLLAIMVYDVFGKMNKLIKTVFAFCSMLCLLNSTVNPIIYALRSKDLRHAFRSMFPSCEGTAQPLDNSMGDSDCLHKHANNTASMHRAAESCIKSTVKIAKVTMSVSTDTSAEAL

Mus musculus [3] = assay: Antiallodynic activity in CB1 receptor knockout CD1 mouse model of CFA-induced inflammatory pain assessed as increase in CFA-reduced mechanical paw withdrawal threshold at 5 mg/kg, ip measured at 10 to 120 mins post injection; assay type: functional, organism-based; summary of the method: as §1
[4] = biological target: Cannabinoid receptor 1 (Rattus norvegicus) (UniProt P20272); assay: Agonist activity at rat CB1 receptor expressed in HEK293 cells assessed as inhibition of forskolin-induced cAMP accumulation incubated for 30 mins relative to 500 nM CP-55,940; assay type: functional, cell-based
Sequence of Cannabinoid receptor 1 (Rattus norvegicus) (P20272 whole entry): as above

Mus musculus [5] = assay: Antiallodynic activity in CD1 mouse model of CFA-induced inflammatory pain assessed as increase in CFA-reduced mechanical paw withdrawal threshold at 5 mg/kg, ip measured at 120 mins post injection; assay type: functional, organism-based; summary of the method: as §1
Mus musculus [6] = assay: Effect on mechanical paw withdrawal threshold of contralateral paw in CD1 mouse model of CFA-induced inflammatory pain at 5 mg/kg, ip measured at 10 to 120 mins post injection; assay type: ADME, organism-based; settings: in vivo
Summary of the method: (§2)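 Wild-type CD1 or CB1 KO (CD1 background) adult male mice. Unilateral intraplantar CFA:saline 1:1 (20 μL) into right hind paw, 48 h before ip dosing (5 mL/kg); vehicle controls. Threshold of the uninjected contralateral paw measured by electronic von Frey (90 g probe), duplicate readings averaged, at 10, 30, 60, 120 min post-dose. Two-way mixed ANOVA.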

Mus musculus [7] = assay: Effect on mechanical paw withdrawal threshold of contralateral paw in CB1 receptor knockout CD1 mouse model of CFA-induced inflammatory pain at 5 mg/kg, ip measured at 10 to 120 mins post injection; assay type: ADME, organism-based; settings: in vivo; summary of the method: as §2
[8] = biological target: T2, FAAH (fatty-acid amide hydrolase 1) (Homo sapiens, UniProt O00519); assay: Stability assessed as human FAAH-mediated compound hydrolysis by LC-MS/MS analysis; assay type: ADME; settings: human FAAH (fatty-acid amide hydrolase 1), read-out: Stability
T2 sequence (O00519 whole entry): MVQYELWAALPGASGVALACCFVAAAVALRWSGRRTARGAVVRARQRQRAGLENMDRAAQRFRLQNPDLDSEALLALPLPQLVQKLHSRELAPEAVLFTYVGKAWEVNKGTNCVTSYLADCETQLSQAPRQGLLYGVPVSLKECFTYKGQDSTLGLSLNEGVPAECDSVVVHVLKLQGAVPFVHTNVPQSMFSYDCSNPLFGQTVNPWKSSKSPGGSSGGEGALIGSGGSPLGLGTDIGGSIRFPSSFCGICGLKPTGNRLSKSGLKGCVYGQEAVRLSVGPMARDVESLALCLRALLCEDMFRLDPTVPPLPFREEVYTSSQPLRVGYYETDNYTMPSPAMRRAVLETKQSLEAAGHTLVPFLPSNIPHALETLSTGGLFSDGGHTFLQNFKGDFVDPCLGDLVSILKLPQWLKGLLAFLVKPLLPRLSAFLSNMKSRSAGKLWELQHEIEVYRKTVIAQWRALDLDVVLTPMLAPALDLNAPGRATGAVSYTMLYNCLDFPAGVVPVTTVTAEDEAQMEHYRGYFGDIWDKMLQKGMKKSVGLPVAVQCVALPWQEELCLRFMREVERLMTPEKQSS
Summary of the method: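 Expressed, partially purified rat or human FAAH incubated with compound, or AEA as reference substrate, for 30 min. Aliquots at time points quenched in acetonitrile to precipitate protein. Remaining compound measured by LC-MS/MS on a cyano column with 10 mM ammonium acetate pH 7.3/methanol at 0.5 mL/min.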

[9] = biological target: T3, Prostaglandin G/H synthase 2 (Mus musculus, UniProt Q05769); assay: Stability assessed as mouse COX2-mediated compound oxidation by measuring oxygen consumption by polarographic assay; assay type: ADME
T3 sequence (Q05769 whole entry): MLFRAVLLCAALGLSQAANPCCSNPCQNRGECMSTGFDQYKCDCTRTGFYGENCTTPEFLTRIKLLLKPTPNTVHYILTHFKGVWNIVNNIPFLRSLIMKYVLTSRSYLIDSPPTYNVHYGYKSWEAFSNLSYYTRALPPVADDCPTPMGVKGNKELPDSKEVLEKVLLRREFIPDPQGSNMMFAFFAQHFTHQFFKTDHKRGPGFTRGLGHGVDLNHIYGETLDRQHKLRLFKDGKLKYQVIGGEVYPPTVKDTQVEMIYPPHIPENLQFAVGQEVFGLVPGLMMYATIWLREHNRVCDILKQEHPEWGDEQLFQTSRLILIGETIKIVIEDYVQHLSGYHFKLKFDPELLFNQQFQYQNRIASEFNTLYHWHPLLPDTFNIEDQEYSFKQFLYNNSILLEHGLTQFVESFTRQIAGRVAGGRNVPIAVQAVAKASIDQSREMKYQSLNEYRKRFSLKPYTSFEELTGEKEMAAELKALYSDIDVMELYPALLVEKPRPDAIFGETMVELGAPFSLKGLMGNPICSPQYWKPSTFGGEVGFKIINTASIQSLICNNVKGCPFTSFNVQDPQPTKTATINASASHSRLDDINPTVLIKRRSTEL

## CCCCC/C=C\[C@H](C)/C=C\C/C=C\C/C=C\CCCC(=O)N[C@H](C)CO
Mus musculus [1]
  Activity: Active
[2]
  half-life: 30 min
Cannabinoid receptor 1
  Ki: 7.8 nM
Mus musculus [3]
  Activity: inactive
[4]
  Emax: 76%
Mus musculus [5]
  Activity: inactive
Mus musculus [6]
  Activity: Non-Toxic
Mus musculus [7]
  Activity: Non-Toxic
[8]
  half-life: 30 min
[9]
  Stability: Stable
